Data set [1] concerns the target T1, Tyrosine-protein kinase JAK1 (Homo sapiens, UniProt P23458). The data set is described as follows: Inhibition of cytoplasmic recombinant human GST-tagged JAK1 (886 to 1154 residues) expressed in insect cells using FITC-C6-KKHTDDGYMPMSPGVA-NH as substrate after 10 mins by caliper assay. The gist of the method: (§1)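 Biochemical kinase inhibition IC50 measured at 5 mM ATP. Values are the geometric mean of at least two independent experiments.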

The target in data set [2] is Tyrosine-protein kinase JAK2 (Homo sapiens, UniProt O60674). Description: Inhibition of recombinant human JAK2 (831 to 1132 residues) expressed in insect cells using 5FAM-GEEPLYWSFPAKKK-NH2 as substrate after 10 mins by caliper assay. The gist of the method:
as §1

Data set [3] addresses T2, Tyrosine-protein kinase JAK3 (Homo sapiens, UniProt P52333).
T2 sequence (P52333 whole entry): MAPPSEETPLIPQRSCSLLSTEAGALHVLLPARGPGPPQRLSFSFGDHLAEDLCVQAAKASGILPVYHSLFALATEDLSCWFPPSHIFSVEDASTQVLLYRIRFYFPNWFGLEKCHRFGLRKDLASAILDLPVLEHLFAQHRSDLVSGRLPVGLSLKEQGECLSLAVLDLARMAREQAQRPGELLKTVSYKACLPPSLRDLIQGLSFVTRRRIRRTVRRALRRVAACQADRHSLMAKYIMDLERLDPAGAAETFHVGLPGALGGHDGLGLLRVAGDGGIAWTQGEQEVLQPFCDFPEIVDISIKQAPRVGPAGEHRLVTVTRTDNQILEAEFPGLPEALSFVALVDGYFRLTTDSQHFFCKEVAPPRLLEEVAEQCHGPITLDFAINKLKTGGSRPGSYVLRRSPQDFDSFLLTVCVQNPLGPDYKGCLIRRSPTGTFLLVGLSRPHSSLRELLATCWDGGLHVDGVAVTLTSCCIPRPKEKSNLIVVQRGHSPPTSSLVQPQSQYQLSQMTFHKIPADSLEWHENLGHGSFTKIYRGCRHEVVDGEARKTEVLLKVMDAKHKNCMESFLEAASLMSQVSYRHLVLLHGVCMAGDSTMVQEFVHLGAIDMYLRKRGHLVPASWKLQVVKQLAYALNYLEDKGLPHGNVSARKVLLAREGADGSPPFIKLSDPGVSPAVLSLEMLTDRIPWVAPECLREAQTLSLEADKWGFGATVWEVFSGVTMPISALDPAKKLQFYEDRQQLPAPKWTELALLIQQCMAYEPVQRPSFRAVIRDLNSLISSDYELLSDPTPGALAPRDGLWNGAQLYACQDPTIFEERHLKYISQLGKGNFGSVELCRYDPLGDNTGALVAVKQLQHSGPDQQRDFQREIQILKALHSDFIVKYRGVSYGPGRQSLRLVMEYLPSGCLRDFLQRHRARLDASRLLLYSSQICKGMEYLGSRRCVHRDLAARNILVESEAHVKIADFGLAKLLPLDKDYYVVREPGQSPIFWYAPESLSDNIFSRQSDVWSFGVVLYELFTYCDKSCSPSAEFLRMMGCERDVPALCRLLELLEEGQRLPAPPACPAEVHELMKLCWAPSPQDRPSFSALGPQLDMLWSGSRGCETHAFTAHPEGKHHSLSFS
Description: Inhibition of recombinant human JAK3 (781 to 1124 residues) expressed in insect cells using 5FAM-GEEPLYWSFPAKKK-NH2 as substrate after 10 mins by caliper assay. The gist of the method: as §1

The species named for data set [4] is Homo sapiens. The data set is described as follows: Selectivity ratio of IC50 for recombinant human JAK2 (831 to 1132 residues) expressed in insect cell to IC50 for cytoplasmic recombinant human GST-tagged JAK1 (886 to 1154 residues) expressed in baculovirus. The gist of the method: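 Biochemical IC50s measured against JAK1 and JAK2 at 5 mM ATP. Each IC50 is the geometric mean of at least two independent experiments. The ratio is the JAK2 IC50 divided by the JAK1 IC50.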

Data set [5] in a line: Octanol-water partition coefficient, log D of the compound in sodium phosphate buffer at pH 7.4 after 5 hrs by shake-flask assay. In kind it is physicochemical.
For data set [6], the target named is T1, Tyrosine-protein kinase JAK1. Description: Inhibition of JAK1 in human NCI-H1975 cells assessed as reduction in STAT3 phosphorylation after 1 hr by ELISA. The format is cell-based. In outline:
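Cellular mode-of-action assay in NCI-H1975 cells, read as inhibition of STAT3 phosphorylation. EC50 was derived.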
On the technique in general: An ELISA detects its analyte on a solid surface through an enzyme-linked reagent.

Data set [7] can be described thus: Intrinsic clearance in human liver microsomes. The format is ADME, microsome. The following applies: read-out: CLH.
The target of data set [8] is Non-receptor tyrosine-protein kinase TYK2 (Homo sapiens, UniProt P29597). Description: Inhibition of recombinant human N-terminal GST-tagged TYK2 (871 to 1187 residues) expressed in baculovirus expression system using 5FAM-GEEPLYWSFPAKKK-NH2 as substrate after 10 mins by caliper assay. In outline: as §1
Data set [9] relates to A549. Description: Antiproliferative activity against human A549 cells after 48 hrs by Alamar Blue based assay. In kind it is functional. The following applies: A549, 48 h. The gist of the method: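 Antiproliferation assay in A549 cells, reported as GI50.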
Background: Resazurin is reduced to fluorescent resorufin, in cell work by metabolically active cells.

Where only a bound is given, the exact number is not on record here.

Sequence of Tyrosine-protein kinase JAK2 (O60674 whole entry, the tested form may be a part): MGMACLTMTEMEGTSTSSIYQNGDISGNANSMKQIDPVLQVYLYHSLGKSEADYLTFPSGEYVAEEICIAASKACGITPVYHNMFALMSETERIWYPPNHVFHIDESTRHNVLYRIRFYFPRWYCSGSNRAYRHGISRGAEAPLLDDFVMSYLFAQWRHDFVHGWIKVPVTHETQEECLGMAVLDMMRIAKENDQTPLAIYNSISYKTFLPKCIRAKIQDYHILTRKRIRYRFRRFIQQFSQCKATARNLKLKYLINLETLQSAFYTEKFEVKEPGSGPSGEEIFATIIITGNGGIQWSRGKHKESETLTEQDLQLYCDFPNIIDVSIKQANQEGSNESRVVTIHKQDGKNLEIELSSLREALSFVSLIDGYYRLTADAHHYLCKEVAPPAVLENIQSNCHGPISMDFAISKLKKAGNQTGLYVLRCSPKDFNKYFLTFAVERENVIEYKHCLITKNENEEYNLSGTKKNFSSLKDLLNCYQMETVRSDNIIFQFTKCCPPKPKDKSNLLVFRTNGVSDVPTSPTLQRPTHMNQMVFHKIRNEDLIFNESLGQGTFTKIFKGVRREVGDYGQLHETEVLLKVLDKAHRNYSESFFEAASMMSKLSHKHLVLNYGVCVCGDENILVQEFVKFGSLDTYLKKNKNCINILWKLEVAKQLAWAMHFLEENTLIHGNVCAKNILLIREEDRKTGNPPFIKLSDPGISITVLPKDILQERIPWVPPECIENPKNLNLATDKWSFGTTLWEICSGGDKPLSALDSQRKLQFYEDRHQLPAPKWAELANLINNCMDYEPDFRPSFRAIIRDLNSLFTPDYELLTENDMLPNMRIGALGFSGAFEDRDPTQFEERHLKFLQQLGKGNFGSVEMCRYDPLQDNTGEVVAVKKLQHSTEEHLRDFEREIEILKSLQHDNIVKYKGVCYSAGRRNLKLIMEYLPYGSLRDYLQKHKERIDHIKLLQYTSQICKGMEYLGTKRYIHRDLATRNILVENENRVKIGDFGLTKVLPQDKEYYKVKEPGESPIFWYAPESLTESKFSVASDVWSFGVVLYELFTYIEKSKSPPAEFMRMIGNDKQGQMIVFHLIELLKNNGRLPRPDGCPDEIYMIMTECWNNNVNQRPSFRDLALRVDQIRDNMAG
T1 sequence (P23458 whole entry, the tested form may be a part): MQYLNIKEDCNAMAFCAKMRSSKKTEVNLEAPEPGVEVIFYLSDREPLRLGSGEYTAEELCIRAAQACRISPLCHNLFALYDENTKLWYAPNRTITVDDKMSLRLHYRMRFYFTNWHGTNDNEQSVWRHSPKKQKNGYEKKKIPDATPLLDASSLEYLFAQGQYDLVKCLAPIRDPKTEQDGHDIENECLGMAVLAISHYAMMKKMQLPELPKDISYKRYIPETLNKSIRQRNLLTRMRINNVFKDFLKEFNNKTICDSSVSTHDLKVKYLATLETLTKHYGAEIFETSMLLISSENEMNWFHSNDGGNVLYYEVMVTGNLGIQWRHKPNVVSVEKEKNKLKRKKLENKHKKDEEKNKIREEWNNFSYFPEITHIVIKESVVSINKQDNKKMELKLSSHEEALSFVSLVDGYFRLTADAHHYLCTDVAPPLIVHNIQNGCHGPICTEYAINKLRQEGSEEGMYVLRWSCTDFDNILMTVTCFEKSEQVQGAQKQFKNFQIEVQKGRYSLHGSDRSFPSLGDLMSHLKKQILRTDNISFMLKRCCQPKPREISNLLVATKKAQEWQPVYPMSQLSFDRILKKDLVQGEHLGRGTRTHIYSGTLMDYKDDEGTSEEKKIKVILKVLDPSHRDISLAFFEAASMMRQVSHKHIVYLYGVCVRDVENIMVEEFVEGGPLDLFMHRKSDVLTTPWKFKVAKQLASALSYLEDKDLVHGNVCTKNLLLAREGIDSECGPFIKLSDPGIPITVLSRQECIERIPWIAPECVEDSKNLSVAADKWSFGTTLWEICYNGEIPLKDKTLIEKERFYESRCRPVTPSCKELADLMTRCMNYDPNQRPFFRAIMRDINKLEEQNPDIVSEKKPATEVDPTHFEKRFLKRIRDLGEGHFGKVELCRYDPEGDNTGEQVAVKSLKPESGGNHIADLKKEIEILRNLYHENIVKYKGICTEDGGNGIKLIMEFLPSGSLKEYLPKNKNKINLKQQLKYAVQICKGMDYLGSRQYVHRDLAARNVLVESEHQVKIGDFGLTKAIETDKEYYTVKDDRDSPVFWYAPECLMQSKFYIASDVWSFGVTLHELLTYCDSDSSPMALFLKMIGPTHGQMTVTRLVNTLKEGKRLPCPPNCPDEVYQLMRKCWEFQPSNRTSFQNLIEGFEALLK
Sequence of Non-receptor tyrosine-protein kinase TYK2 (P29597 whole entry, the tested form may be a part): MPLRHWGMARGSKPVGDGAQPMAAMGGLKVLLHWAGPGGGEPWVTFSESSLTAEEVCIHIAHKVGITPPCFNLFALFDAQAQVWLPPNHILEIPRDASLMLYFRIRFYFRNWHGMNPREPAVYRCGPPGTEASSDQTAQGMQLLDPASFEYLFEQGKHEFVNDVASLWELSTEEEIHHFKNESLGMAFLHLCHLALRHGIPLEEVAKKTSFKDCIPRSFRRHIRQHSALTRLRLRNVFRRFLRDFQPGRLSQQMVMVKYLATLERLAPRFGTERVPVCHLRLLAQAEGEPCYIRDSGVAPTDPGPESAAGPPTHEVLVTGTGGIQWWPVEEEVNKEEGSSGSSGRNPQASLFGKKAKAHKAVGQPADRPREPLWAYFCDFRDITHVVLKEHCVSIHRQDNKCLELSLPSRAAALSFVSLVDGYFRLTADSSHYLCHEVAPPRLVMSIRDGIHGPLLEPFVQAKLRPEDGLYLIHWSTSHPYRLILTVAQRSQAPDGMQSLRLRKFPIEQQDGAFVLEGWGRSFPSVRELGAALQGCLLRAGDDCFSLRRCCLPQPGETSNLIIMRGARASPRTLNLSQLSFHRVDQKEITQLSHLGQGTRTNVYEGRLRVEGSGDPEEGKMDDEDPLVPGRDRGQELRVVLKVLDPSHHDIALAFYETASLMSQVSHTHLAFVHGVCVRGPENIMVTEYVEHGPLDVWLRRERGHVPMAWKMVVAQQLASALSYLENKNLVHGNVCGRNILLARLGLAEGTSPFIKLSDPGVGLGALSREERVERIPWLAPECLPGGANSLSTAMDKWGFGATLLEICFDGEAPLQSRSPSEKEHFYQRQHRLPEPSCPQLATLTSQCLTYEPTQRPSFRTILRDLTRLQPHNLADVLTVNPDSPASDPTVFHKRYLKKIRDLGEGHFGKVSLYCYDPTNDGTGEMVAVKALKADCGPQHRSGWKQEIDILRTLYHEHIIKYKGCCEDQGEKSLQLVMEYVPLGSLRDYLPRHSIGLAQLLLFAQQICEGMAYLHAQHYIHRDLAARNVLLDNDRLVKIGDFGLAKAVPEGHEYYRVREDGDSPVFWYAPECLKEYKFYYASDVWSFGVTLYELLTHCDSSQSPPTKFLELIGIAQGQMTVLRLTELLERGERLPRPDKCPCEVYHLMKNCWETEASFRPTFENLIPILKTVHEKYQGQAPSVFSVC

For the compound `CN1CCN(c2cc(Nc3nccc(Nc4ccc(F)c(Cl)c4F)n3)cc(S(C)(=O)=O)c2)CC1`, the IC50 – broadly, the concentration that gives 50% inhibition – in data set [1] was < 3 nM; in data set [2], 36 nM; in data set [3], 464 nM. The Ratio IC50 in [4] was > 10.
In the case of `Cc1cnc(Nc2cc(N3C[C@@H]4C[C@H]3CN4C)cc(S(C)(=O)=O)c2)nc1Nc1cccc(CO)c1`, the values for the IC50 in data set [1], in [2] and in [3] were < 3 nM, 1180 nM and > 27900 nM, respectively. Also, the log distribution coefficient (logD) (in general, lipophilicity at a set pH, counting ionised and neutral species) at 5 h in data set [5] is 0.82. Moreover, the EC50 (usually the concentration that produces a half-maximal response) in data set [6] is 92 nM. The microsomal CLint in data set [7] turned out to be 7.32 µL/min/mg.
For `Cc1cnc(Nc2cc(N3CCOCC3)cc(S(C)(=O)=O)c2)nc1Nc1cccc(CO)c1`, the IC50 in data set [1] is 13 nM; in data set [2], 417 nM; in [3], > 30000 nM. Also, the Ratio IC50 in data set [4] came to 32.
With `Cc1cnc(Nc2cc(N3C[C@@H]4C[C@H]3CN4C)ccc2F)nc1Nc1cccc(CO)c1`, the 50% inhibitory concentration (IC50) in data set [1] was 117 nM; in data set [2], > 30000 nM; in data set [3], > 30000 nM. The EC50 in [6] came out at 101 nM.
Consider `CN1CCN(c2cc(Nc3ncc(Br)c(Nc4cccc(CO)c4)n3)cc(S(C)(=O)=O)c2)CC1`, for which the concentration for half-maximal inhibition (IC50) in data set [1] is < 3 nM; in [2] it was 363 nM; in [3], 6540 nM. Also, the Ratio IC50 in data set [4] is > 120. Moreover, the pH-dependent lipophilicity (logD) at 5 h in [5] was found to be 2.43.
Take `CN1CCN(c2cc(Nc3ncc(F)c(Nc4cccc(CO)c4)n3)cc(S(C)(=O)=O)c2)CC1`: the values for the IC50 in data set [1], in data set [2] and in [3] were 42 nM, 6410 nM and > 30000 nM, respectively. For the same compound, the Ratio IC50 in data set [4] amounted to 150. The same compound returned a logD at 5 h in data set [5] of 1.84.
Take `CN1CCN(c2cc(Nc3nccc(Nc4cccc(CO)c4)n3)cc(S(C)(=O)=O)c2)CC1`: the half-inhibitory concentration (IC50) was 3 to 100 nM in [1], 13900 nM in [2] and > 30000 nM in [3]. Further, the Ratio IC50 in data set [4] came out at 140. This compound also gave a pH-dependent lipophilicity (logD) at 5 h in data set [5] of 1.75.
With `Cc1cnc(Nc2cc(N3C[C@@H]4C[C@H]3CN4C)cnc2F)nc1N[C@H](C)C(C)C`, the results for the IC50 in data set [1], in [2] and in data set [8] were 26 nM, > 30000 nM and 24700 nM, respectively. Moreover, the EC50 in data set [6] was determined as 50 nM.
As for `Cc1cnc(Nc2cc(N3CCNCC3)cc(S(C)(=O)=O)c2)nc1Nc1cccc(CO)c1`, the results for the half-inhibitory concentration (IC50) in data set [1], in data set [2] and in data set [3] were < 3 nM, 951 nM and > 30000 nM, respectively. For the same compound, the logD at 5 h in data set [5] came to 1.09. For the same compound, the EC50 in data set [6] was 496 nM.
For `Cc1cnc(Nc2cc(N3CCN(CCO)CC3)cc(S(C)(=O)=O)c2)nc1Nc1cccc(CO)c1`, in that order: 6 nM, 817 nM, > 30000 nM, 1.29 and > 3000 nM.
For `Cc1cnc(Nc2cccc(N3CCN(C)CC3)c2)nc1Nc1cccc(CO)c1`, the IC50 is 55 nM in data set [1], 357 nM in data set [2] and 20300 nM in [3]. Also, the Ratio IC50 in [4] is 6.5.
As for `COCCN1CCN(c2cc(Nc3ncc(C)c(Nc4cccc(CO)c4)n3)cc(S(C)(=O)=O)c2)CC1`, the IC50 in data set [1] is 12 nM; in [2], 1030 nM; in data set [3], > 30000 nM. Besides, the pH-dependent lipophilicity (logD) at 5 h in data set [5] amounted to 1.9. Also, the EC50 in data set [6] came to 189 nM.
Consider `Cc1cnc(Nc2cc(N3CCN(C)CC3)cc(S(C)(=O)=O)c2)nc1Nc1cccc(CO)c1`, for which the values for the IC50 in data set [1], in data set [2] and in data set [3] were < 3 nM, 929 nM and > 30000 nM, respectively. The Ratio IC50 in data set [4] is > 309. In [5], this compound returned a log distribution coefficient (logD) at 5 h of 1.74. The EC50 in [6] came out at 99 nM. Also, the microsomal CLint in data set [7] was 59.5 µL/min/mg.
Turning to `CN1CCN(c2cc(Nc3ncc(Cl)c(Nc4cccc(CO)c4)n3)cc(S(C)(=O)=O)c2)CC1`, the IC50 in data set [1] was < 3 nM; in [2], 722 nM; in data set [3], 12600 nM. Moreover, the Ratio IC50 in data set [4] was > 240. This compound showed a log distribution coefficient (logD) at 5 h in data set [5] of 2.16.
Consider `CCC(CC)Nc1nc(Nc2cc(N3C[C@@H]4C[C@H]3CN4C)cnc2F)ncc1C`, for which the 50% inhibitory concentration (IC50) was 29 nM in [1], > 30000 nM in data set [2], > 30000 nM in data set [3] and > 30000 nM in [8]. In addition, the EC50 in [6] was found to be 44 nM. For the same compound, the 50% growth inhibitory concentration (GI50) – broadly, the concentration giving 50% growth inhibition – in data set [9] is > 10000 nM.
Regarding `Cc1cnc(Nc2cc(N3CCOCC3)cc(N3CCOCC3)c2)nc1Nc1cccc(CO)c1`, the 50% inhibitory concentration (IC50) is 4 nM in [1], < 3 nM in data set [2] and 371 nM in data set [3]. Further, the Ratio IC50 in data set [4] is < 0.75.
On to `Cc1cnc(Nc2cc(N3C[C@@H](C)N[C@@H](C)C3)cc(S(C)(=O)=O)c2)nc1Nc1cccc(CO)c1`, for which the IC50 in [1] was 5 nM; in data set [2], 996 nM; in data set [3] it was > 30000 nM. For the same compound, in [5], the logD at 5 h is 1.24. Also, the 50% effective concentration (EC50) in data set [6] is 325 nM.
As for `CC(=O)N1CCN(c2cc(Nc3ncc(C)c(Nc4cccc(CO)c4)n3)cc(S(C)(=O)=O)c2)CC1`, the values for the IC50 in data set [1], in data set [2] and in data set [3] were 10 nM, 347 nM and 24600 nM, respectively. Further, the logD at 5 h in data set [5] was determined as 1.74. Besides, the EC50 in data set [6] is > 3000 nM.
Regarding `Cc1cnc(Nc2cc(C(F)F)cc(N3C[C@@H]4C[C@H]3CN4C)c2)nc1Nc1cccc(CO)c1`, the IC50 turned out to be 16 nM in data set [1], 376 nM in data set [2] and 18100 nM in data set [3]. Further, the half-maximal effective concentration (EC50) in data set [6] is 37 nM.
With `Cc1cnc(Nc2cc(N3C[C@@H]4C[C@H]3CN4C)cc(C(F)F)c2F)nc1Nc1cccc(CO)c1`, the concentration for half-maximal inhibition (IC50) in data set [1] was 55 nM; in data set [2], > 30000 nM; in data set [3] it was > 30000 nM. Further, the 50% effective concentration (EC50) in data set [6] came out at 26 nM.
On to `Cc1cnc(Nc2cc(N3C[C@@H]4C[C@H]3CN4C)cnc2F)nc1Nc1cccc(CO)c1`, for which the values for the IC50 in data set [1], in [2] and in data set [3] were 40 nM, > 30000 nM and > 30000 nM, respectively. Besides, the 50% effective concentration (EC50) in data set [6] stood at 68 nM. For the same compound, the 50% growth inhibitory concentration (GI50) in data set [9] amounted to 253 nM.

The values are drawn from ChEMBL document CHEMBL4138312 (J Med Chem, 2018).
